Series [1] has as its target T1, Glucocorticoid receptor (Homo sapiens) (UniProt P04150).
T1 sequence (whole entry): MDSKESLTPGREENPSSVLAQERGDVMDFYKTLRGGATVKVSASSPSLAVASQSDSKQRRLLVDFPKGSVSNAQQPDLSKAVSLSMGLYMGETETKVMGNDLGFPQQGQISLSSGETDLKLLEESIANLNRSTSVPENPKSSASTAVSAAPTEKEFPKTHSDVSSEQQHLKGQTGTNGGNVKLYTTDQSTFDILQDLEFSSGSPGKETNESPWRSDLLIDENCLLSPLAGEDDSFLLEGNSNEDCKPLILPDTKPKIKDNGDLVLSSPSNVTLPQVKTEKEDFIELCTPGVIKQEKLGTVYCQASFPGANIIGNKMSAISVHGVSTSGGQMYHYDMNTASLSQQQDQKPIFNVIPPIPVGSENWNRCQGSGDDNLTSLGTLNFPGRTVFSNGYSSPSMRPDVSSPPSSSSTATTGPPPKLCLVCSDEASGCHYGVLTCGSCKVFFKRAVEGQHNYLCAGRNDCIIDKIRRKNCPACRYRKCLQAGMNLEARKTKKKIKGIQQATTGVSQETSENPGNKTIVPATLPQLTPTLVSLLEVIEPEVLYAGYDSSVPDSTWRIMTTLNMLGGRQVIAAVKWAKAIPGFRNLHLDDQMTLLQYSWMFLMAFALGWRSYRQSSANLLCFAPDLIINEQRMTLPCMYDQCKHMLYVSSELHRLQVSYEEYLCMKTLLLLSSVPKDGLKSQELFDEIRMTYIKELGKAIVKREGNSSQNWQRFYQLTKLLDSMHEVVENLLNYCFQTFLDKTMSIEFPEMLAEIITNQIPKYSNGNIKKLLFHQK
Briefly: Transactivation of GCR (unknown origin) expressed in human fibrosarcoma cells at 0.1 uM after 6 hrs by luciferase reporter gene assay. The class given is cell-based. An outline of the steps:
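GCR luciferase reporter run with single compound at 0.1 µM to probe agonism; reference agonist DEX at 1 µM.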

The target of series [2] is T1, Glucocorticoid receptor (Homo sapiens). The series can be described thus: Transrepression of GCR (unknown origin) expressed in human fibrosarcoma cells assessed as inhibition of DEX-induced GCR activation at 0.1 uM after 6 hrs by luciferase reporter gene assay relative to DEX; values are per cent of control. A general note: In a reporter assay the amount or activity of a reporter protein is the signal.

Series [3] relates to HeLa. The series can be described thus: Down regulation of GCRalpha expression in human HeLa cells at 2 uM after 24 hrs by Taqman-based real-time PCR analysis relative to control. The class given is functional, cell-based. A digest of the protocol: (§1)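 GCR transcripts quantified in HeLa cells after 24 h treatment at 0.4 and 2 µM. Means ± SD of 3 independent experiments; compared by one-way ANOVA.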
For orientation: Real-time PCR tracks product formation cycle by cycle.

The test system of series [4] is HeLa. The series can be described thus: Cytotoxicity against human HeLa cells after 72 hrs by MTT assay. It counts as cell-based. An outline of the steps:
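HeLa cells exposed 72 h in complete medium to 0.4, 2, 10, 50 and 250 µM; viability read by MTT. Means ± SE of 3 independent experiments run in triplicate.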
(Tetrazolium dyes change colour on reduction, which living cells bring about.)

Series [5] has as its system HeLa. The series can be described thus: Down regulation of GCRalpha expression in human HeLa cells at 0.4 uM after 24 hrs by Taqman-based real-time PCR analysis relative to control. The class given is functional. An outline of the steps: as §1
The target in series [6] is T1, Glucocorticoid receptor (Homo sapiens). The series can be described thus: Transrepression of GCR in human HeLa cells assessed as down regulation of GILZ mRNA expression at 0.4 uM after 24 hrs by Taqman-based real-time PCR analysis. The class given is cell-based. A digest of the protocol: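 GILZ expression measured in HeLa cells after 24 h treatment at 0.4 and 2 µM, relative to untreated cells.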

For series [7] the target is unchanged. Briefly: Transrepression of GCR (unknown origin) expressed in human fibrosarcoma cells assessed as suppression of TNF-induced NFkappaB activity at 1 uM pretreated for 2 hrs followed by TNF addition after 4 hrs by luciferase reporter gene assay relative to control. The class given is cell-based. A digest of the protocol:
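Cells pretreated 2 h with compound alone, then TNF added and combination treatment continued 4 h; NF-kB luciferase reporter activity measured.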

The target is the same in series [8]. The series can be described thus: Transrepression of GCR in human HeLa cells assessed as suppression of DEX-induced GILZ mRNA expression at 0.4 to 2 uM after 24 hrs by Taqman-based real-time PCR analysis. It counts as cell-based. A digest of the protocol: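 HeLa cells treated 24 h with DEX alone (0.1 µM) or DEX plus compound; GILZ transcription measured. RU486 plus DEX served as competitive-antagonist control.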

Series [9] is described as follows: Solubility of the compound in water. It counts as physicochemical. Conditions: buffer.

“And” between values parts separate entries of the source, which are not always exact repeats. Equal values may be shown once. The source made the active and inactive calls. The rule behind the calls is not given here.

With `CCn1c2ccccc2n2cc(-c3ccc(C#N)cc3)nc12`, the result in series [1] was inactive. In addition, the residual activity in series [2] came to 25%.

In the case of `O=C(O)c1ccc(-c2cn3c4c(sc3n2)CCCC4)cc1`, the outcome in the series on HeLa [3] was inactive. The compound further came in with an EC50 with HeLa [4] of 170 µM. Further, the Activity in the series with HeLa [5] turned out to be 50%. Besides, the outcome in series [6] was Active.

In the case of `Cc1ccc(-c2cn3c(n2)sc2ccccc23)cc1`, the outcome in series [1] was inactive. Also, in series [2], the residual activity was 30%.

For the compound `COC(=O)c1ccc(-c2cn3c4c(sc3n2)CCCC4)cc1`, the result in the series on HeLa [3] was inactive. The compound also registered an EC50 with HeLa [4] of 7.7 µM. Besides, the result (with HeLa [5]; in [6]) was Active.

In the case of `Brc1ccc(-c2cn3c(n2)sc2ccccc23)cc1`, the outcome in series [1] was inactive. In addition, in series [2], the residual activity was 20%.

Regarding `N#Cc1ccc(-c2cn3c4c(sc3n2)C(=O)CCC4)cc1`, in the series on HeLa [3], the result was inactive. The compound also yielded an EC50 with HeLa [4] of 16 µM. In addition, the result (in the series with HeLa [5]; in series [6]) was Active.

On to `OCc1ccc(-c2cn3c(n2)sc2ccccc23)cc1`, for which, in series [1], the result was inactive. For the same compound, the residual activity in series [2] came out at 34%.

With `N#Cc1ccc(-c2cn3c4c(sc3n2)CCCC4)cc1`, the outcome in series [1] and in series [8] was inactive. In the series with HeLa [4], the EC50 was 1.7 µM. Moreover, the residual activity in [2] amounted to 18%. Further, the result in series [6] was Active. Also, in series [7], the Activity turned out to be 76%.

Turning to `Cl.NCc1ccc(-c2cn3c4c(sc3n2)CCCC4)cc1`, the result in [1] was inactive. Besides, the residual activity in series [2] was 23% and 35%. Further, in [9], the solubility result was “Soluble”.

On to `Nc1ccc(-c2cn3c(n2)sc2ccccc23)cc1`, for which the outcome in [1] was inactive. The residual activity in series [2] turned out to be 23%.

On to `NCc1ccc(-c2cn3c(n2)sc2ccccc23)cc1` [listing 1 of 2 here], for which the result in series [1] and in [8] was inactive. Further, in [6], the result was Active.

On to `NCc1ccc(-c2cn3c(n2)sc2ccccc23)cc1` [listing 2 of 2 here], for which the response with HeLa [4] was half-maximal at 3.6 µM (EC50).

With `Cl.NCc1ccc(-c2cn3c(n2)sc2ccccc23)cc1`, the solubility result in series [9] is on record as “Soluble”.

A word on the EC50: it is the midpoint of the concentration-response curve. Low readings indicate a more potent agent, high ones a less potent agent.

For the origin of these results see ChEMBL document CHEMBL4251737, “Imidazo[2,1-b]benzothiazol Derivatives as Potential Allosteric Inhibitors of the Glucocorticoid Receptor” (ACS Med Chem Lett, 2018).
